# ChEMBL document CHEMBL4689842, “EUbOPEN Chemogenomics Library wave 1” (2021)
# System: U2OS
# Assay: Multiplex assay against U2OS
# Assay type: toxicity, cell-based
# Details: human
# How it was run: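 Cells stained live at seeding with Hoechst33342, BioTracker Green Microtubule Cytoskeleton Dye, MitoTracker Red and Annexin V Alexa Fluor 680 were imaged on a CQ1 microscope at 37°C and 5% CO2 after compound addition. Their classification by CellPathfinder machine-learning gating ran from Hoechst high-intensity objects versus normal cells, to healthy, pyknosed or fragmented nuclei among normal cells, to mitotic or apoptotic among pyknosed cells. Tubulin, mitochondrial-mass and membrane-permeability phenotypes are per cents of healthy-nucleus cells.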
# [1] = 12 h, 1 µM, compound concentration 1 uM, replicate 1
# [2] = 12 h, 1 µM, compound concentration 1 uM, replicate 2
# [3] = 12 h, 10 µM, compound concentration 10 uM, replicate 1
# [4] = 12 h, 10 µM, compound concentration 10 uM, replicate 2
# [5] = 24 h, 1 µM, compound concentration 1 uM, replicate 1
# [6] = 24 h, 1 µM, compound concentration 1 uM, replicate 2
# [7] = 24 h, 10 µM, compound concentration 10 uM, replicate 1
# [8] = 24 h, 10 µM, compound concentration 10 uM, replicate 2
# [9] = 48 h, 1 µM, compound concentration 1 uM, replicate 1
# [10] = 48 h, 1 µM, compound concentration 1 uM, replicate 2
# [11] = 48 h, 10 µM, compound concentration 10 uM, replicate 1
# [12] = 48 h, 10 µM, compound concentration 10 uM, replicate 2
structure (smiles),measurement,setting,value
COC(=O)C1=C(C)NC(C)=C(C(=O)OCCCN2CCC(c3ccccc3)(c3ccccc3)CC2)[C@H]1c1cccc([N+](=O)[O-])c1 [NIGULDIPINE],Population Apoptotic (%),[1],64%
same,Population Fragmented Nuclei (%),[1],18%
same,Population Healthy Nuclei (%),[1],58%
same,Population Hoechst High Intensity Objects (%),[1],11%
same,Population Membrane Permeable-Phenotype (%),[1],53%
same,Population Mitochondria Different-Phenotype (%),[1],96%
same,Population Mitotic Cells (%),[1],36%
same,Population Normal (%),[1],88%
same,Population Pyknosed Nuclei (%),[1],23%
same,Population Tubulin-Different-Phenotype (%),[1],96%
same,Total Cell Count,[1],893
same,Population Apoptotic (%),[2],91%
same,Population Fragmented Nuclei (%),[2],6%
same,Population Healthy Nuclei (%),[2],78%
same,Population Hoechst High Intensity Objects (%),[2],9%
same,Population Membrane Permeable-Phenotype (%),[2],66%
same,Population Mitochondria Different-Phenotype (%),[2],100%
same,Population Mitotic Cells (%),[2],8%
same,Population Normal (%),[2],90%
same,Population Pyknosed Nuclei (%),[2],15%
same,Population Tubulin-Different-Phenotype (%),[2],100%
same,Total Cell Count,[2],945
same,Population Apoptotic (%),[3],73%
same,Population Fragmented Nuclei (%),[3],62%
same,Population Healthy Nuclei (%),[3],4%
same,Population Hoechst High Intensity Objects (%),[3],7%
same,Population Mitochondria Different-Phenotype (%),[3],100%
same,Population Mitotic Cells (%),[3],26%
same,Population Normal (%),[3],92%
same,Population Pyknosed Nuclei (%),[3],33%
same,Total Cell Count,[3],122
same,Population Apoptotic (%),[4],76%
same,Population Fragmented Nuclei (%),[4],67%
same,Population Healthy Nuclei (%),[4],3%
same,Population Hoechst High Intensity Objects (%),[4],12%
same,Population Membrane Permeable-Phenotype (%),[4],100%
same,Population Mitochondria Different-Phenotype (%),[4],50%
same,Population Mitotic Cells (%),[4],23%
same,Population Normal (%),[4],87%
same,Population Pyknosed Nuclei (%),[4],29%
same,Population Tubulin-Different-Phenotype (%),[4],100%
same,Total Cell Count,[4],87
same,Population Apoptotic (%),[5],76%
same,Population Fragmented Nuclei (%),[5],17%
same,Population Healthy Nuclei (%),[5],52%
same,Population Hoechst High Intensity Objects (%),[5],10%
same,Population Membrane Permeable-Phenotype (%),[5],76%
same,Population Mitochondria Different-Phenotype (%),[5],98%
same,Population Mitotic Cells (%),[5],23%
same,Population Normal (%),[5],89%
same,Population Pyknosed Nuclei (%),[5],30%
same,Total Cell Count,[5],927
same,Population Apoptotic (%),[6],77%
same,Population Fragmented Nuclei (%),[6],7%
same,Population Healthy Nuclei (%),[6],65%
same,Population Hoechst High Intensity Objects (%),[6],5%
same,Population Membrane Permeable-Phenotype (%),[6],96%
same,Population Mitochondria Different-Phenotype (%),[6],100%
same,Population Mitotic Cells (%),[6],22%
same,Population Normal (%),[6],94%
same,Population Pyknosed Nuclei (%),[6],27%
same,Population Tubulin-Different-Phenotype (%),[6],100%
same,Total Cell Count,[6],948
same,Population Apoptotic (%),[7],78%
same,Population Fragmented Nuclei (%),[7],69%
same,Population Healthy Nuclei (%),[7],2%
same,Population Hoechst High Intensity Objects (%),[7],14%
same,Population Membrane Permeable-Phenotype (%),[7],100%
same,Population Mitochondria Different-Phenotype (%),[7],100%
same,Population Mitotic Cells (%),[7],21%
same,Population Normal (%),[7],85%
same,Population Pyknosed Nuclei (%),[7],27%
same,Population Tubulin-Different-Phenotype (%),[7],100%
same,Total Cell Count,[7],111
same,Population Apoptotic (%),[8],100%
same,Population Fragmented Nuclei (%),[8],40%
same,Population Healthy Nuclei (%),[8],25%
same,Population Hoechst High Intensity Objects (%),[8],11%
same,Population Mitotic Cells (%),[8],0%
same,Population Normal (%),[8],88%
same,Population Pyknosed Nuclei (%),[8],33%
same,Total Cell Count,[8],85
same,Population Apoptotic (%),[9],78%
same,Population Fragmented Nuclei (%),[9],23%
same,Population Healthy Nuclei (%),[9],39%
same,Population Hoechst High Intensity Objects (%),[9],12%
same,Population Membrane Permeable-Phenotype (%),[9],82%
same,Population Mitochondria Different-Phenotype (%),[9],97%
same,Population Mitotic Cells (%),[9],21%
same,Population Normal (%),[9],87%
same,Population Pyknosed Nuclei (%),[9],36%
same,Population Tubulin-Different-Phenotype (%),[9],97%
same,Total Cell Count,[9],922
same,Population Apoptotic (%),[10],85%
same,Population Fragmented Nuclei (%),[10],15%
same,Population Healthy Nuclei (%),[10],54%
same,Population Hoechst High Intensity Objects (%),[10],5%
same,Population Membrane Permeable-Phenotype (%),[10],92%
same,Population Mitochondria Different-Phenotype (%),[10],100%
same,Population Mitotic Cells (%),[10],14%
same,Population Normal (%),[10],94%
same,Population Pyknosed Nuclei (%),[10],30%
same,Population Tubulin-Different-Phenotype (%),[10],100%
same,Total Cell Count,[10],932
same,Population Apoptotic (%),[11],81%
same,Population Fragmented Nuclei (%),[11],69%
same,Population Healthy Nuclei (%),[11],2%
same,Population Hoechst High Intensity Objects (%),[11],10%
same,Population Membrane Permeable-Phenotype (%),[11],100%
same,Population Mitochondria Different-Phenotype (%),[11],100%
same,Population Mitotic Cells (%),[11],18%
same,Population Normal (%),[11],89%
same,Population Pyknosed Nuclei (%),[11],28%
same,Population Tubulin-Different-Phenotype (%),[11],100%
same,Total Cell Count,[11],116
same,Population Apoptotic (%),[12],100%
same,Population Fragmented Nuclei (%),[12],17%
same,Population Healthy Nuclei (%),[12],28%
same,Population Hoechst High Intensity Objects (%),[12],18%
same,Population Mitochondria Different-Phenotype (%),[12],93%
same,Population Mitotic Cells (%),[12],0%
same,Population Normal (%),[12],81%
same,Population Pyknosed Nuclei (%),[12],53%
same,Total Cell Count,[12],97
CC(C)CC(=O)Nc1[nH]nc2c1CN(C(=O)C1CCN(C)CC1)C2(C)C [PHA-793887],Population Apoptotic (%),[1],25%
same,Population Fragmented Nuclei (%),[1],3%
same,Population Healthy Nuclei (%),[1],92%
same,Population Hoechst High Intensity Objects (%),[1],1%
same,Population Membrane Permeable-Phenotype (%),[1],8%
same,Population Mitochondria Different-Phenotype (%),[1],30%
same,Population Mitotic Cells (%),[1],75%
same,Population Normal (%),[1],98%
same,Population Tubulin-Different-Phenotype (%),[1],30%
same,Total Cell Count,[1],161
same,Population Apoptotic (%),[2],20%
same,Population Fragmented Nuclei (%),[2],8%
same,Population Healthy Nuclei (%),[2],87%
same,Population Hoechst High Intensity Objects (%),[2],11%
same,Population Membrane Permeable-Phenotype (%),[2],9%
same,Population Mitochondria Different-Phenotype (%),[2],39%
same,Population Mitotic Cells (%),[2],80%
same,Population Normal (%),[2],88%
same,Population Pyknosed Nuclei (%),[2],4%
same,Population Tubulin-Different-Phenotype (%),[2],35%
same,Total Cell Count,[2],87
same,Population Apoptotic (%),[3],72%
same,Population Fragmented Nuclei (%),[3],17%
same,Population Healthy Nuclei (%),[3],68%
same,Population Hoechst High Intensity Objects (%),[3],3%
same,Population Membrane Permeable-Phenotype (%),[3],12%
same,Population Mitochondria Different-Phenotype (%),[3],29%
same,Population Mitotic Cells (%),[3],28%
same,Population Normal (%),[3],96%
same,Population Pyknosed Nuclei (%),[3],13%
same,Population Tubulin-Different-Phenotype (%),[3],32%
same,Total Cell Count,[3],188
same,Population Apoptotic (%),[4],50%
same,Population Fragmented Nuclei (%),[4],11%
same,Population Healthy Nuclei (%),[4],78%
same,Population Hoechst High Intensity Objects (%),[4],14%
same,Population Membrane Permeable-Phenotype (%),[4],21%
same,Population Mitochondria Different-Phenotype (%),[4],34%
same,Population Mitotic Cells (%),[4],50%
same,Population Normal (%),[4],85%
same,Population Pyknosed Nuclei (%),[4],10%
same,Population Tubulin-Different-Phenotype (%),[4],26%
same,Total Cell Count,[4],136
same,Population Apoptotic (%),[5],22%
same,Population Fragmented Nuclei (%),[5],5%
same,Population Healthy Nuclei (%),[5],91%
same,Population Hoechst High Intensity Objects (%),[5],1%
same,Population Membrane Permeable-Phenotype (%),[5],3%
same,Population Mitochondria Different-Phenotype (%),[5],24%
same,Population Mitotic Cells (%),[5],77%
same,Population Normal (%),[5],98%
same,Population Pyknosed Nuclei (%),[5],3%
same,Population Tubulin-Different-Phenotype (%),[5],29%
same,Total Cell Count,[5],148
same,Population Apoptotic (%),[6],50%
same,Population Fragmented Nuclei (%),[6],9%
same,Population Healthy Nuclei (%),[6],85%
same,Population Hoechst High Intensity Objects (%),[6],2%
same,Population Membrane Permeable-Phenotype (%),[6],9%
same,Population Mitochondria Different-Phenotype (%),[6],43%
same,Population Mitotic Cells (%),[6],50%
same,Population Normal (%),[6],97%
same,Population Pyknosed Nuclei (%),[6],4%
same,Population Tubulin-Different-Phenotype (%),[6],34%
same,Total Cell Count,[6],82
same,Population Apoptotic (%),[7],72%
same,Population Fragmented Nuclei (%),[7],9%
same,Population Healthy Nuclei (%),[7],73%
same,Population Hoechst High Intensity Objects (%),[7],4%
same,Population Membrane Permeable-Phenotype (%),[7],24%
same,Population Mitochondria Different-Phenotype (%),[7],45%
same,Population Mitotic Cells (%),[7],27%
same,Population Normal (%),[7],95%
same,Population Pyknosed Nuclei (%),[7],17%
same,Population Tubulin-Different-Phenotype (%),[7],33%
same,Total Cell Count,[7],287
same,Population Apoptotic (%),[8],55%
same,Population Fragmented Nuclei (%),[8],19%
same,Population Healthy Nuclei (%),[8],69%
same,Population Hoechst High Intensity Objects (%),[8],16%
same,Population Membrane Permeable-Phenotype (%),[8],21%
same,Population Mitochondria Different-Phenotype (%),[8],36%
same,Population Mitotic Cells (%),[8],44%
same,Population Normal (%),[8],83%
same,Population Pyknosed Nuclei (%),[8],10%
same,Population Tubulin-Different-Phenotype (%),[8],29%
same,Total Cell Count,[8],172
